{"data": "Measurements of several laboratories", "Oprk1": "Kappa-type opioid receptor (Oprk1, Mus musculus, UniProt P33534)", "MPO": "Myeloperoxidase (MPO, Homo sapiens, UniProt P05164)", "SLC6A2": "Sodium-dependent noradrenaline transporter (SLC6A2, Homo sapiens, UniProt P23975)", "note": "Compare with care: the assays were run in different laboratories."}
{"SMILES": "CC(C)[C@H](CN1CCc2ccccc2C1)NC(=O)c1ccc([N+](=O)[O-])s1", "target": "Oprk1", "assay": "ligand displacement, radioligand", "setting": "10 µM", "inhibition": "64.5%"}
{"SMILES": "COc1ccc(Cl)cc1-c1cc(=O)[nH]c(=S)n1CC(N)=O", "target": "MPO", "assay": "enzyme activity, inhibitor, fluorescence", "setting": "30 µM", "inhibition": "98.3%"}
{"SMILES": "CCOC(=O)[C@@]12C[C@@H]1[C@@H](n1cnc3c(NCCCCCCc4ccccc4)nc(C#Cc4ccc(Cl)s4)nc31)[C@H](O)[C@@H]2O", "target": "SLC6A2", "assay": "ligand displacement, radioligand", "setting": "10 µM", "inhibition": "83%"}
{"SMILES": "Cc1cc(O)c(-c2ccc([C@@H](C)CN(C)C)cc2)c2c1[nH]c(=O)c1sccc12", "target": "RPS6KC1 (Homo sapiens, UniProt Q96S38)", "assay": "cell-free assay, inhibitor", "setting": "0.1 µM, lysate", "inhibition": "5.19%"}
{"SMILES": "CC(C)OCCn1c(=S)[nH]c(=O)c2[nH]ccc21", "target": "MPO", "assay": "enzyme activity, inhibitor, fluorescence", "setting": "0.1852 µM", "inhibition": "82.5%"}
{"SMILES": "N#CC[C@@]12C[C@@H]1[C@@H](n1cnc3c(NC4CC4)nc(C#Cc4ccc(Cl)s4)nc31)[C@H](O)[C@@H]2O", "target": "SLC6A2", "assay": "ligand displacement, radioligand", "setting": "10 µM", "inhibition": "28%"}
{"SMILES": "COc1ccc(C(=O)NC2CCCc3c2[nH]c2c(Cl)cccc32)cc1OC (stereo not drawn)", "target": "Cysteinyl leukotriene receptor 1 (CYSLTR1, Homo sapiens, UniProt Q9Y271)", "assay": "calcium signal, antagonist", "system": "HEK293", "setting": "33 µM", "inhibition": "~41%"}
{"SMILES": "CC(C)[C@H](CN1CCc2ccccc2C1)NC(=O)c1c(Cl)cncc1Cl", "target": "Oprk1", "assay": "ligand displacement, radioligand", "setting": "10 µM", "inhibition": "69.4%"}
{"SMILES": "CCOC(=O)[C@@]12C[C@@H]1[C@@H](n1cnc3c(NCCCCCCc4ccccc4)nc(I)nc31)[C@H](O)[C@@H]2O", "target": "SLC6A2", "assay": "ligand displacement, radioligand", "setting": "10 µM", "inhibition": "52%"}
{"SMILES": "CC(C)[C@@H](CN1CCc2ccccc2C1)NC(=O)c1cccc(-c2ccc(F)cc2)c1", "target": "Oprk1", "assay": "ligand displacement, radioligand", "setting": "10 µM", "inhibition": "63.9%"}
{"SMILES": "N#CC[C@@]12C[C@@H]1[C@@H](n1cnc3c(Nc4ccccc4)nc(C#Cc4ccc(Cl)s4)nc31)[C@H](O)[C@@H]2O", "target": "SLC6A2", "assay": "ligand displacement, radioligand", "setting": "10 µM", "inhibition": "37%"}
{"SMILES": "CC(C)[C@@H](CN1CCc2ccccc2C1)NC(=O)c1cccc(-c2cccc(C#N)c2)c1", "target": "Oprk1", "assay": "ligand displacement, radioligand", "setting": "10 µM", "inhibition": "80.6%"}
{"SMILES": "CCOC(=O)C12CC1C(n1ccc3c(NCCCc4ccccc4)nc(C#Cc4ccc(Cl)s4)nc31)C(O)C2O (stereo not drawn)", "target": "SLC6A2", "assay": "ligand displacement, radioligand", "setting": "10 µM", "inhibition": "50%"}
{"SMILES": "NC/C(=C\\F)COc1cccc(Cn2c(=S)[nH]c(=O)c3[nH]cnc32)c1", "target": "MPO", "assay": "enzyme activity, inhibitor, fluorescence", "setting": "3.333 µM", "inhibition": "99.2%"}
{"SMILES": "CC(C)[C@@H](CN1CCc2ccccc2C1)NC(=O)C=Cc1ccccc1", "target": "Oprk1", "assay": "ligand displacement, radioligand", "setting": "10 µM", "inhibition": "22.7%"}
{"SMILES": "Cc1cc(F)cc2c(CCC(=O)N[C@@H]3C(=O)NC[C@H]3O)c(-c3ccc(F)cc3)[nH]c12", "target": "SLC6A2", "assay": "cell-free assay", "setting": "10 µM", "inhibition": "21%"}
{"SMILES": "CCOC(=O)[C@@]12C[C@@H]1[C@@H](n1cnc3c(NCCO)nc(C#Cc4ccc(Cl)s4)nc31)[C@H](O)[C@@H]2O", "target": "SLC6A2", "assay": "ligand displacement, radioligand", "setting": "10 µM", "inhibition": "15%"}
{"SMILES": "CC(C)[C@H](CN1CCc2ccccc2C1)NC(=O)c1cccc(-c2ccccc2)c1", "target": "Oprk1", "assay": "ligand displacement, radioligand", "setting": "10 µM", "inhibition": "72.2%"}
